From PubChem
Only some compounds are listed: those with a hit (about 4% of all), similar ones and a draw of the others.
MPTP block – mitochondrial permeability transition pore inhibitors, primary screen, biochemical, isolated mouse mitochondria, absorbance; Ca2+ swelling absorbance, 30 min; inhibition, % at 10 µM; 1.4% of 360,000 active;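 active means inhibition of 50% or more, scaled per plate between neutral and stimulator controls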;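 further: 0% = DMSO wells given calcium and 100% = 1 mM EGTA wells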
GPR7 antagonist – GPR7 receptor antagonists, primary screen, cell-based, fluorescence, single concentration. GPR7-expressing cells, fluorescence antagonist assay. 1.1% of 290,000 active. Neuropeptides B/W receptor type 1 (Homo sapiens), P48145. inhibition, % at 4.4 µM; in the data active means inhibition above about 16%, passing the limit was not always enough;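 further: cells stimulated with the agonist NPW; 0% = agonist with vehicle and 100% = vehicle without agonist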
Target sequence (P48145 whole entry, looked up): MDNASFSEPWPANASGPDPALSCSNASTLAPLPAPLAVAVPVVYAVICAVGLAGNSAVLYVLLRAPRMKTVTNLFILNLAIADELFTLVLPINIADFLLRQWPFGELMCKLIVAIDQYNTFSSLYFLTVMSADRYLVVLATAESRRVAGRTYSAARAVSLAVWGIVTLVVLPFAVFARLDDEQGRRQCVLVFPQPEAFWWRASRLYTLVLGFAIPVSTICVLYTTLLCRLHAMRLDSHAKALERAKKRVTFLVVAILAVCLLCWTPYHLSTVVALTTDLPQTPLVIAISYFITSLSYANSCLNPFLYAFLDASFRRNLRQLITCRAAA
TAAR1 agonist – human TAAR1 agonists, primary screen, Fluo-8 calcium fluorescence, CHO RD-HGA16 cells; activation, % at 3 µM; 0.99% of 360,000 active; vehicle wells 0%, saturating PEA agonist 100%;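 active means activation above the mean activation of all test compounds in the run plus 3 SD, cut at about 38% in these data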
Target sequence (Q96RJ0 whole entry, looked up): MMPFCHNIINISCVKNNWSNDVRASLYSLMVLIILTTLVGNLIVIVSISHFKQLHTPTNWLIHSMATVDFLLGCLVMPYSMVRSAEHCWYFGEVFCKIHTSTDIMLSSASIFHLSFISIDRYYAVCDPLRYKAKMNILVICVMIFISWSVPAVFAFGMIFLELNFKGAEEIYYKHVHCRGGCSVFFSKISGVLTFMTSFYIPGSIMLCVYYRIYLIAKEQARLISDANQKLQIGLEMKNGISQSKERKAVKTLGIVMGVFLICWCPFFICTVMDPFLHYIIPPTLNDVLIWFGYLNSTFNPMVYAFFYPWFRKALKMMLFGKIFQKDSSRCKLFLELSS
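Assay system – CHO-derived RD-HGA16 cells with stable Gα16 and human TAAR1 · Compound dosing – one-point dosing at 3 µM (nominal) · Incubation – 17-24 h seeding, 75 min 37 °C dye, 30 min RT · Measured by – kinetic Fluo-8 calcium fluorescence · Control set – DMSO vehicle as 0%, PEA at EC100 as 100% · Repeats – single well for each compound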
DAGLB inhibitor – DAGLB lipase inhibitors, primary screen, biochemical, fluorescence, HTS; Diacylglycerol lipase-beta (Homo sapiens), Q8NCG7; HEK293T DAGLB membrane lysate, EnzChek fluorogenic substrate; inhibition, % at 5.17 µM; 0.059% of 340,000 active; AID 504411, 2011; in the data active means inhibition above about 34%;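 further: 0% = enzyme with vehicle and 100% = wells lacking enzyme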
TAAR1 antagonist – human TAAR1 antagonists, primary screen, Fluo-8 calcium fluorescence, CHO RD-HGA16 cells | Trace amine-associated receptor 1 (Homo sapiens), Q96RJ0 | antagonist | inhibition, % at 3 µM | 1.5% of 360,000 active | AID 624466, 2012;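 active means inhibition above a per-plate cutoff, the mean inhibition of test compounds on that plate plus 3 SD, cut at about 49% in these data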;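 further: 0% = DMSO plus EC80 beta-PEA response and 100% = DMSO alone without agonist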
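System: RD-HGA16 CHO cells with stable hTAAR1 and Gα16 | Probe or stimulus: EC80 β-phenethylamine stimulus | Dosing: 3 µM, single point | Times: Dye loading 75 min at 37 °C, then 30 min room temperature | Measured by: Fluo-8 calcium-sensitive fluorescence | Read-out basis: % inhibition of agonist calcium response | Replicates: n of 1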
TAAR1 ag conf – human TAAR1 agonists, retest of hits, confirmation, Fluo-8 calcium fluorescence, CHO RD-HGA16 cells. shares compounds with TAAR1 agonist. scaled: DMSO 0%, maximal phenethylamine 100%. activation, % at 3 µM. 82% of 2,400 active. AID 651783, 2012;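 active means activation above a cutoff set at the run's mean compound activation plus 3 SD, cut at about 39% in these data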
Ga16 ag counter – nonselective calcium mobilization agonists, CHO-Ga16 cells, counter-screen for hTAAR1 agonist project, cell-based, fluorescence, CHO-Ga16 parental line. shares compounds with TAAR1 agonist. Fluo-8 calcium fluorescence; normalized to maximal ATP response, DMSO zero. activation, % at 3 µM. 50% of 2,400 active. AID 651787, 2012;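 active means activation above the run cutoff, the mean activation over all tested wells plus 3 SD, cut at about 12% in these data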;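 further: 0% = DMSO wells and 100% = maximal ATP response on the peak over basal ratio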
TAAR1 desensitize – TAAR1 desensitization by agonist hits, confirmation, counter-screen for TAAR1 agonist project, cell-based, fluorescence, tachyphylaxis; shares compounds with TAAR1 agonist; CHO RD-HGA16 hTAAR1, Fluo-8 calcium, beta-PEA response inhibition; inhibition, % at 3 µM; 46% of 2,400 active;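 active means inhibition above the run cutoff, the mean inhibition of all test compounds plus 3 SD, cut at about 49% in these data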;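 further: beta-PEA stimulus applied at its EC80; loss of beta-PEA calcium signal after compound pretreatment read as receptor desensitization; 0% = DMSO with beta-PEA at EC80 and 100% = DMSO alone without agonist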
Ga16 nonsel ant – inhibition of ATP-evoked calcium response in CHO-Ga16 cells, counter-screen for TAAR1 agonist project, cell-based, fluorescence. shares compounds with TAAR1 agonist. CHO-Ga16 ATP-induced calcium, Fluo-8 fluorescence. inhibition, % at 3 µM. 39% of 2,400 active. AID 651952, 2012;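 active means inhibition above the plate's mean compound inhibition plus 3 SD, computed per plate, cut at about 22% in these data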;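 further: 0% = EC80 ATP with DMSO and 100% = DMSO wells without ATP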
Starred values were filed as active, the others as inactive.

Results for CC(C)(C)C(=O)Nc1ccc(C(=O)N/N=C/c2ccccc2OC(=O)c2ccc(Cl)cc2)cc1 ?
MPTP block: 1.8; GPR7 antagonist: -3.3; TAAR1 agonist: 3.3; DAGLB inhibitor: 0.4; TAAR1 antagonist: 20.8

Results for COc1ccc(C)cc1NS(=O)(=O)c1ccc(Cl)nc1 ?
MPTP block: -0.8; TAAR1 agonist: 7.7; DAGLB inhibitor: -1.2; TAAR1 antagonist: 4.0

Results for COc1ccc(N2CCN(C(=O)C3CCN(S(=O)(=O)c4ccc5c(c4)CC(C)N5C(=O)C4CC4)CC3)CC2)cc1 (centres undefined) ?
TAAR1 agonist: 6.7; TAAR1 antagonist: 21.2

How did COc1ccc(Cl)cc1Cn1c(C)c(C(=O)NCc2ccc(C#N)cc2)sc1=O do in these assays?
MPTP block: -0.6; TAAR1 agonist: 67.6*; TAAR1 antagonist: 76.5*; TAAR1 ag conf: 74.3*; Ga16 ag counter: 37.4*; TAAR1 desensitize: 74.4*; Ga16 nonsel ant: 49.7*

Results for O=C1CC(NCCc2ccccc2)C(=O)N1CCc1ccccc1 (centres undefined) ?
MPTP block: -0.2; GPR7 antagonist: -8.9; TAAR1 agonist: 61.4*; DAGLB inhibitor: -2.9; TAAR1 antagonist: 10.3; TAAR1 ag conf: 63.1*; Ga16 ag counter: 2.5; TAAR1 desensitize: 11.3; Ga16 nonsel ant: 14.1

Results for COc1ccc(-c2csc(C(C)(O)c3ccc(OC)cc3)n2)cc1 (centres undefined) ?
MPTP block: 2.7; TAAR1 agonist: 0.1; TAAR1 antagonist: 12.9

What do the screens show for `O=C(COc1ccc(Cl)cc1Cl)NNC(=S)NC(=O)c1ccco1`?
MPTP block: -3.5; GPR7 antagonist: -9.8; TAAR1 agonist: 8.1; DAGLB inhibitor: -0.8; TAAR1 antagonist: -21.2

What do the screens show for `Cc1ccc(S(=O)(=O)NCCC(=O)Nc2ccc(S(=O)(=O)NC(C)C)cc2)cc1`?
MPTP block: 1.2; GPR7 antagonist: -10.6; TAAR1 agonist: 4.5; DAGLB inhibitor: -0.6; TAAR1 antagonist: -9.5

Results for O=C(NCCCl)c1ccc(OCc2ccccc2)cc1Cl ?
MPTP block: -0.4; GPR7 antagonist: 9.7; TAAR1 agonist: 48.0*; DAGLB inhibitor: 2.2; TAAR1 antagonist: -3.0; TAAR1 ag conf: 68.5*; Ga16 ag counter: 17.2*; TAAR1 desensitize: 55.8*; Ga16 nonsel ant: 19.3

Results for CCOC(=O)CCc1c(C)c2ccc(OCC(=O)N3CCOCC3)c(C)c2oc1=O ?
MPTP block: -0.3; GPR7 antagonist: -11.9; TAAR1 agonist: 10.1; DAGLB inhibitor: 0.1; TAAR1 antagonist: -8.7

Results for O=C1Nc2ccccc2/C1=N/c1sc2c(c1C(=O)NCCc1ccccc1)CCCC2 ?
MPTP block: 3.2; GPR7 antagonist: -4.5; TAAR1 agonist: 82.9*; DAGLB inhibitor: 1.9; TAAR1 antagonist: 71.3*; TAAR1 ag conf: 49.9*; Ga16 ag counter: 18.8*; TAAR1 desensitize: 26.8; Ga16 nonsel ant: 22.2*

How did O=C(NNC1=C(C(=O)C(F)(F)F)CCC1)c1cccc(Cl)c1 do in these assays?
MPTP block: 38.3; GPR7 antagonist: 4.9; TAAR1 agonist: 0.1; DAGLB inhibitor: -18.4; TAAR1 antagonist: 14.9

How did O=[N+]([O-])c1cccc(C=NN=C2c3ccccc3-c3ccccc32)c1 do in these assays?
MPTP block: 4.2; TAAR1 agonist: 8.6; DAGLB inhibitor: -2.5; TAAR1 antagonist: -2.1

How did O=C(C(=O)N1CCc2ccccc2C1)c1cn(CC(=O)N2CCOCC2)c2ccccc12 do in these assays?
MPTP block: 1.3; GPR7 antagonist: -8.4; TAAR1 agonist: 74.7*; DAGLB inhibitor: 0.2; TAAR1 antagonist: -5.5; TAAR1 ag conf: 38.9*; Ga16 ag counter: 4.7; TAAR1 desensitize: -0.6; Ga16 nonsel ant: 8.3

Results for CC(Oc1ccc(Cl)cc1)C(=O)NNC(=S)NC(=O)c1ccco1 (centres undefined) ?
MPTP block: -1.0; GPR7 antagonist: 7.0; TAAR1 agonist: 116.5*; DAGLB inhibitor: 3.1; TAAR1 antagonist: 48.9*; TAAR1 ag conf: 78.7*; Ga16 ag counter: 61.5*; TAAR1 desensitize: 37.1; Ga16 nonsel ant: 40.5*

Results for COc1ccc(NS(=O)(=O)c2ccc(N3CCCCC3)c(NC(=O)C(C)NC(N)=O)c2)cc1 (centres undefined) ?
MPTP block: -0.3; TAAR1 agonist: 0.5; DAGLB inhibitor: -0.4; TAAR1 antagonist: 1.1

What do the screens show for `CCOC(=O)C1CCCN(C(c2ccccn2)c2c(C)[nH]c3ccccc23)C1` (centres undefined)?
MPTP block: 0.5; GPR7 antagonist: -15.3; TAAR1 agonist: 66.5*; DAGLB inhibitor: -1.2; TAAR1 antagonist: 70.7*; TAAR1 ag conf: 74.2*; Ga16 ag counter: 2.2; TAAR1 desensitize: 83.7*; Ga16 nonsel ant: 0.8

Results for COc1ccc(S(=O)(=O)N(Cc2ccccc2)Cc2nc3ccccc3c(=O)[nH]2)cc1 ?
MPTP block: -3.4; GPR7 antagonist: -0.8; TAAR1 agonist: 12.1; DAGLB inhibitor: -0.3; TAAR1 antagonist: 30.1

What do the screens show for `COc1cccc(Nc2nc(C(N)Cc3ccc(F)cc3)cs2)n1` (centres undefined)?
MPTP block: 6.6; TAAR1 agonist: 61.6*; TAAR1 antagonist: 24.5; TAAR1 ag conf: 38.4*; Ga16 ag counter: 20.4*; TAAR1 desensitize: 23.3; Ga16 nonsel ant: 28.9*

What do the screens show for `Cc1c(Cl)cccc1Nc1nc(NCCO)c2ccccc2n1`?
MPTP block: 5.0; GPR7 antagonist: 5.0; TAAR1 agonist: 49.5*; DAGLB inhibitor: 0.3; TAAR1 antagonist: 37.1; TAAR1 ag conf: 82.8*; Ga16 ag counter: 4.7; TAAR1 desensitize: 83.7*; Ga16 nonsel ant: 6.0

Results for CCN1C(=O)Cc2cc(S(=O)(=O)NCCc3ccccc3)ccc21 ?
MPTP block: -1.4; GPR7 antagonist: 12.4; TAAR1 agonist: 51.2*; DAGLB inhibitor: 2.3; TAAR1 antagonist: -10.8; TAAR1 ag conf: 45.6*; Ga16 ag counter: 1.8; TAAR1 desensitize: 0.7; Ga16 nonsel ant: 6.6
